KLK5 inh – human KLK5 protease inhibitors, primary screen, biochemical, 1536-well; Kallikrein-5 (Homo sapiens), Q9Y337; recombinant hK5, fluorogenic AMC substrate cleavage; inhibition, % at 5 µM; hit rate 0.59% among 210,000; AID 873, 2007;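 active = inhibition of 40% or more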;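 note: 0% = enzyme controls without compound and 100% = no-enzyme blanks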
FXIIa inh – human FXIIa protease inhibitors, primary screen, biochemical, 1536-well; hit rate 0.3% among 220,000; purified FXIIa, Boc-QGR-AMC fluorogenic substrate, 2 h; Coagulation factor XII (Homo sapiens), P00748; inhibition, % at 5 µM; AID 800, 2007; in the data active = inhibition above about 40%;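 note: 0% = enzyme with no compound and 100% = blank without enzyme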
Thrombin inh – human alpha-thrombin inhibitors, primary screen, counter-screen for coagulation protease inhibitor project, biochemical, 1536-well, fluorogenic AMC substrate | hit rate 0.26% among 220,000 | Boc-VPR-AMC fluorogenic substrate cleavage | inhibition, % at 5 µM;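 active = inhibition at or above 40%; inactive = inhibition below 40%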;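 note: 0% = enzyme with no compound and 100% = wells without enzyme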
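Material: human alpha-thrombin protein. Incubation: reaction at ambient temperature. Technique: fluorescence of released AMC, ex 355 nm, em 460 nm. Control set: no-compound enzyme wells and no-enzyme blanks. Also added: Boc-VPR-AMC substrate, 15 µM final. Buffer or medium: pH 7.5 Tris (50 mM) with NaCl 150 mM, Tween 20 0.05%.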
FXIa inh 1536 – human FXIa protease inhibitors, primary screen, biochemical, 1536-well | hit rate 0.14% among 220,000 | Coagulation factor XI (Homo sapiens), P03951 | inhibition, % at 5 µM | purified FXIa, Boc-Glu-Ala-Arg-AMC fluorogenic substrate;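 active = inhibition of at least 40%; inactive = inhibition below 40%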;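 note: fluorescence of freed AMC excited at 355 nm; 0% = enzyme without compound and 100% = no enzyme blank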
Target sequence (P03951 19-387 limits assumed): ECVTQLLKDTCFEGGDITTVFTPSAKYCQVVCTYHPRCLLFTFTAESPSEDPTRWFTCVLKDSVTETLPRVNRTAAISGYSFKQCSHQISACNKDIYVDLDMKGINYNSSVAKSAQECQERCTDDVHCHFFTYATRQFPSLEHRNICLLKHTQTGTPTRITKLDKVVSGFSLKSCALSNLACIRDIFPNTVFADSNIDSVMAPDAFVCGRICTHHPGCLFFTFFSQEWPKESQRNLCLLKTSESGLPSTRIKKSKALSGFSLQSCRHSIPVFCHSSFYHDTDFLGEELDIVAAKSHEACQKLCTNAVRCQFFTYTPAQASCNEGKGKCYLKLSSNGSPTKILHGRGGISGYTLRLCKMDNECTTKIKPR
Target sequence (P03951 388-625 limits assumed): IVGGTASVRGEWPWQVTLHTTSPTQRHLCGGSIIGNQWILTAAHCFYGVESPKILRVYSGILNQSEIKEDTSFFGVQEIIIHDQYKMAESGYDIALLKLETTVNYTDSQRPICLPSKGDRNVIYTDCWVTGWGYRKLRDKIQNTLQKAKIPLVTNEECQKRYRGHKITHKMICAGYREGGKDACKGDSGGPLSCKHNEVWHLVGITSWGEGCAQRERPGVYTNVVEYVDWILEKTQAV
* = called active by the depositor; · = not tested or not shown. An excerpt weighted towards active compounds, which were near 1% of everything screened.

SMILES	KLK5 inh	FXIIa inh	Thrombin inh	FXIa inh 1536
Cc1ncc(CN2CCCC(C(=O)c3ccc(C(C)(C)C)cc3)C2)s1 (centres undefined)	35	63*	3	29
Nc1ccncc1Cl	41*	28	16	32
COC(=O)C(O)(c1c[nH]c2ccccc12)C(F)(F)F (centres undefined)	-15	22	1	5
CC(=O)N1CN2CN(C(C)=O)CC(C(=O)c3ccccc3)(C2)C1	48*	19	17	8
COc1ccc(-n2c(O)c(/C=C/C=Nc3ccccc3)c(=O)[nH]c2=O)cc1	-14	5	-4	-4
O=C(c1cccnc1)C1CCCN(Cc2nc(-c3cnccn3)no2)C1 (centres undefined)	26	41*	30	37
O=C(N/N=C/c1c(O)n(CCc2ccc(F)cc2)c(=O)[nH]c1=O)c1ccncc1	-22	1	-16	-1
CCCn1cc(CN2CCCC(C(=O)c3cccc(OC)c3)C2)c(C)n1 (centres undefined)	21	75*	-7	32
COC(=O)C(O)(c1c(C)[nH]n(-c2ccccc2)c1=O)C(F)(F)F (centres undefined)	99*	23	13	11
CN(C)C(=O)Oc1ccc(-c2cn3cc(Cl)ccc3n2)cc1	44*	10	27	4
O=C(c1cccn2c(=O)c3cc(Br)ccc3nc12)N1CCC2(CC1)OCCO2	38	1	20	55*
Cn1cccc1/C=C1\C(=O)NC(=O)N(Cc2ccccc2Cl)C1=O	18	32	10	48*
O=C(NCc1ccccn1)c1ccccc1Cl	61*	14	11	4
CS(=O)(=O)N1CCN(C(=N)N[N+](=O)[O-])CC1	-4	3	·	0
O=C(N/N=C/c1c(O)n(CCc2ccccc2)c(=O)[nH]c1=O)c1ccncc1	-28	-2	50*	-6
CN1CCC2(CC1)C(C#N)=C(N)NC(S)=C2C#N	18	17	6	6
CC(=O)N1CN2CN(C(C)=O)CC(C(=O)c3ccc([N+](=O)[O-])cc3)(C2)C1	1	8	-4	-3
OC(Cn1c2ccccc2c2ccccc21)C[n+]1cccc2ccccc21 (centres undefined)	6	8	0	4
CCOC(=O)c1ccc(N=C(c2ccccc2)c2c(O)n(C)c(=O)n(C)c2=O)cc1	43*	-1	-8	-13
COC(=O)c1ccc(C(C(=O)NC2CCCCC2)N(CCN2CCOCC2)C(=O)Cc2cccs2)cc1 (centres undefined)	-1	100*	-8	1
CN(C)C(=O)Oc1cccc(-c2cn3cc(Cl)ccc3n2)c1	-15	2	-7	-1
CC(C)(C)C(=O)Cn1c(NCCCl)nc2ccccc21	7	1	-9	-2
CCNc1ccc(P(=S)(N(C)C)N(C)C)cc1	2	13	2	-1
COc1ccc(OCC(=O)N2CCN(Cc3ccc(SC)cc3)CC2)cc1	1	4	49*	-2
COc1ccc(C(=O)C2CCCN(Cc3cnc(C)s3)C2)cc1OC (centres undefined)	·	10	0	2
O=C(c1ccccc1)C1CCCN(Cc2nc(-c3cnccn3)no2)C1 (centres undefined)	-7	3	-6	-10
COc1ccccc1-n1c(Cc2ccccc2)nc2ccccc2c1=O	0	10	-5	1
CCOC(=O)c1nc2ccccc2c(=O)n1-c1cccc(C)c1	5	8	0	-24

Compound activity from PubChem.
